For assay [1], the system named is MDA-MB-231. Kind of assay: cells. The settings on record: Homo sapiens, MDA-MB-231, 72 h.
A further assay has as its system PC-3. Nature of the assay: cells. The settings on record: Homo sapiens, PC-3, 72 h.
The next assay relates to HepG2. Kind of assay: cells. The settings on record: Homo sapiens, HepG2, 72 h.
Another assay has as its system A549. Nature of the assay: cells. The settings on record: Homo sapiens, A549, 72 h.
In assay [2] the test system is HUVEC. Kind of assay: Antimigratory activity against human HUVEC cells assessed as inhibition of cell invasion measured by inverted fluorescence microscope based transwell assay. The format is functional. The settings on record: dose 2.5-5 µM. Summed up:
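A Boyden chamber (transwell) invasion assay used HUVECs passing through Matrigel and a membrane barrier. Treatment was 2.5 and 5 µM, with a reference VEGFR-2 inhibitor as standard. Invaded cells on the bottom side were compared with untreated control.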

Assay [3] has as its system MDA-MB-231. Kind of assay: Antimigratory activity against human MDA-MB-231 cells assessed as inhibition of cell migration at 2.5 uM measured after 24 hrs by phase contrast microscope based wound healing assay. The format is functional. In outline: (§1)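 Confluent MDA-MB-231 monolayers (DMEM, 10% FBS) were scratched with a sterile pipette tip and then treated. Wound closure was imaged by phase contrast microscopy after 24 h and compared with untreated control.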

Assay [4] has as its system HUVEC. Kind of assay: Antiangiogenic activity against human HUVEC cells assessed as inhibition of tube formation measured after 16 hrs by matrigel based tube formation assay. The class given is functional, cell-based. The settings on record: dose 2.5-5 µM. In outline:
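HUVECs were plated on Matrigel with 2.5 and 5 μM test agent, alongside a reference VEGFR-2 inhibitor. Tube networks were imaged, and quantification covered cell-covered area, tube length, branching points and total loops.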

The subject of assay [5] is MDA-MB-231. Kind of assay: Antimigratory activity against human MDA-MB-231 cells assessed as inhibition of cell migration at 5 uM measured after 24 hrs by phase contrast microscope based wound healing assay. The class given is functional. In outline: as §1

Calls of active or inactive are those of the source. The calls are words filed in the database; no cut-off is given here.

`O=C(Nc1ccccc1)Nc1nc(Sc2c[nH]c3ccccc23)cc(N2CCN(c3ccccn3)CC2)n1`: the IC50 – broadly, the concentration needed to halve the response being measured – came out at 19.5 µM in the assay on MDA-MB-231 [1], 21.6 µM in the assay on PC-3, 8.93 µM in the assay on HepG2 and 30.2 µM in the assay on A549.
In the case of `CNC(=O)c1cc(Oc2ccc(NC(=O)Nc3ccc(Cl)c(C(F)(F)F)c3)cc2)ccn1` [SORAFENIB], the IC50 in the assay with MDA-MB-231 [1] came out at 11.8 µM; in the assay on PC-3, 9.77 µM; in the assay on HepG2, 5.78 µM. Further, the inhibition result in the assay on HUVEC [2] and in the assay with HUVEC [4] was “Dose-dependent effect” throughout. Also, the inhibition result with MDA-MB-231 [3] and with MDA-MB-231 [5] was “Active” each time.
As for `O=C(Nc1ccccc1)Nc1nc(Nc2ccc(Cl)cc2)cc(Sc2c[nH]c3ccccc23)n1`, the IC50 in the assay on MDA-MB-231 [1] came to 10.3 µM; in the assay on PC-3, 32.3 µM; in the assay on HepG2, 12.6 µM; in the assay on A549, 48.4 µM.
In the case of `Cc1cc(Cl)ccc1NC(=O)Nc1nc(NC2CC2)cc(Sc2c[nH]c3ccccc23)n1`, the IC50 is 14.6 µM in the assay on MDA-MB-231 [1], 11.1 µM in the assay with PC-3, 9.74 µM with HepG2 and 31.5 µM in the assay on A549.
For `O=C(Nc1ccccc1)Nc1nc(NC2CC2)cc(Sc2c[nH]c3ccccc23)n1`, the IC50 in the assay with MDA-MB-231 [1] was 7.86 µM; in the assay with PC-3 it was 17.5 µM; in the assay on HepG2, 14.3 µM; in the assay on A549 it was more than 50 µM.
For `O=C(Nc1ccccc1)Nc1nc(Sc2c[nH]c3ccccc23)cc(N2CCOCC2)n1`, in that order: 12.1 µM, 14.1 µM, 7.14 µM and 26.1 µM.
In the case of `COc1ccc(NC(=O)Nc2nc(Sc3c[nH]c4ccccc34)cc(N3CCCC3)n2)cc1`, the IC50 in the assay with MDA-MB-231 [1] was found to be 13.1 µM; in the assay with PC-3, 21.5 µM; with HepG2, 20.3 µM; with A549, 11.8 µM.
As to `Cc1ccc(C)c(NC(=O)Nc2nc(Sc3c[nH]c4ccccc34)cc(N3CCN(Cc4ccccc4)CC3)n2)c1`, the IC50 is 19 µM with MDA-MB-231 [1], 17.3 µM in the assay with PC-3, 16.4 µM in the assay on HepG2 and more than 50 µM in the assay with A549.
For the compound `COc1ccc(NC(=O)Nc2nc(Nc3cc(OC)cc(OC)c3)cc(Sc3c[nH]c4ccccc34)n2)cc1`, the IC50 with MDA-MB-231 [1] is 9.46 µM; with PC-3 it was 15.1 µM; with HepG2 it was 17.4 µM; in the assay on A549, more than 50 µM.
With `O=C(Nc1ccccc1)Nc1nc(Sc2c[nH]c3ccccc23)cc(N2CCCC2)n1`, the IC50 turned out to be 7.89 µM with MDA-MB-231 [1], 14.9 µM in the assay on PC-3, 11.4 µM in the assay on HepG2 and 21.2 µM with A549.
Consider `O=C(Nc1ccc(Cl)cc1)Nc1nc(Sc2c[nH]c3ccccc23)cc(N2CCOCC2)n1`, for which the IC50 in the assay on MDA-MB-231 [1] is 6.93 µM; in the assay on PC-3 it was 28.4 µM; with HepG2, 22.5 µM; with A549 it was 21.8 µM.
For `COc1ccc(NC(=O)Nc2nc(Sc3c[nH]c4ccccc34)cc(N3CCOCC3)n2)cc1`, the IC50 in the assay on MDA-MB-231 [1] amounted to 7.94 µM; with PC-3, 12.5 µM; with HepG2, 10.3 µM; with A549, 33.4 µM.
For `COc1cc(NC(=O)Nc2nc(Nc3cc(OC)cc(OC)c3)cc(Sc3c[nH]c4ccccc34)n2)cc(OC)c1`, in that order: more than 50 µM, 11.6 µM, 24.8 µM and more than 50 µM.
`O=C(Nc1ccccc1)Nc1nc(Sc2c[nH]c3ccccc23)cc(N2CCCCC2)n1`: the IC50 turned out to be 8.13 µM with MDA-MB-231 [1], 12.1 µM in the assay with PC-3, 20.9 µM in the assay with HepG2 and 33.1 µM in the assay with A549.
For `Cc1cc(Cl)ccc1NC(=O)Nc1nc(Sc2c[nH]c3ccccc23)cc(N2CCN(c3ccccn3)CC2)n1`, the IC50 in the assay with MDA-MB-231 [1] was 34.7 µM; in the assay with PC-3, 19.8 µM; in the assay with HepG2, 7.64 µM; in the assay with A549, more than 50 µM.
On to `O=C(Nc1ccccc1)Nc1nc(Nc2ccccc2)cc(Sc2c[nH]c3ccccc23)n1`, for which the IC50 in the assay on MDA-MB-231 [1] is 35.9 µM; in the assay with PC-3, 26.4 µM; in the assay on HepG2 it was 14.4 µM; in the assay on A549 it was more than 50 µM.
For `O=C(Nc1ccc(Cl)cc1)Nc1nc(Sc2c[nH]c3ccccc23)cc(N2CCCCC2)n1`, in that order: 10.1 µM, 42.5 µM, 14.8 µM and 18.6 µM.
On to `O=C(Nc1ccccc1)Nc1nc(Sc2c[nH]c3ccccc23)cc(N2CCN(Cc3ccccc3)CC2)n1`, for which the half-inhibitory concentration (IC50) in the assay on MDA-MB-231 [1] was 10.2 µM; in the assay with PC-3, 42.5 µM; in the assay on HepG2 it was 8.16 µM; with A549, more than 50 µM.
`COc1ccc(NC(=O)Nc2nc(Sc3c[nH]c4ccccc34)cc(N3CCN(Cc4ccccc4)CC3)n2)cc1`: the half-maximal inhibitory concentration (IC50) was found to be 8.92 µM with MDA-MB-231 [1], 16.7 µM with PC-3, 21.4 µM in the assay with HepG2 and 42.3 µM in the assay with A549.
For the compound `COc1ccc(NC(=O)Nc2nc(Sc3c[nH]c4ccccc34)cc(N3CCN(c4ccccn4)CC3)n2)cc1`, the IC50 was 28.4 µM in the assay with MDA-MB-231 [1], 33.4 µM with PC-3, 11.4 µM with HepG2 and more than 50 µM in the assay on A549.
As to `Cc1cc(Cl)ccc1NC(=O)Nc1nc(Sc2c[nH]c3ccccc23)cc(N2CCN(Cc3ccccc3)CC2)n1`, the IC50 in the assay on MDA-MB-231 [1] was 22.1 µM; in the assay with PC-3 it was 22.4 µM; in the assay on HepG2, 11.7 µM; in the assay with A549 it was more than 50 µM.
`Cc1cc(Cl)ccc1NC(=O)Nc1nc(Nc2ccccc2)cc(Sc2c[nH]c3ccccc23)n1`: the IC50 in the assay on MDA-MB-231 [1] is 17.1 µM; in the assay with PC-3 it was 41.9 µM; in the assay with HepG2, 8.37 µM; in the assay with A549, more than 50 µM.
Turning to `COc1ccc(NC(=O)Nc2nc(Sc3c[nH]c4ccccc34)cc(N3CCCCC3)n2)cc1`, the IC50 was determined as 7.26 µM with MDA-MB-231 [1], 17.4 µM in the assay with PC-3, 17.1 µM in the assay on HepG2 and 13.5 µM in the assay on A549.
`Cc1ccc(NC(=O)Nc2nc(Nc3ccccc3)cc(Sc3c[nH]c4ccccc34)n2)cc1`: the IC50 with MDA-MB-231 [1] stood at 13.4 µM; in the assay on PC-3, 18.4 µM; in the assay on HepG2, 14.9 µM; with A549 it was 23.4 µM.
As for `Cc1cc(Cl)ccc1NC(=O)Nc1nc(Sc2c[nH]c3ccccc23)cc(N2CCCC2)n1`, the IC50 with MDA-MB-231 [1] turned out to be 9.44 µM; in the assay with PC-3 it was 12.9 µM; in the assay on HepG2 it was 7.15 µM; with A549, 8.93 µM.
As for `Cc1cc(Cl)ccc1NC(=O)Nc1nc(Sc2c[nH]c3ccccc23)cc(N2CCOCC2)n1`, the IC50 with MDA-MB-231 [1] is 8.65 µM; in the assay on PC-3, 33.8 µM; in the assay with HepG2 it was 8.26 µM; in the assay with A549, more than 50 µM.

For the origin of these results see ChEMBL document CHEMBL4765329, “Exploration of carbamide derived pyrimidine-thioindole conjugates as potential VEGFR-2 inhibitors with anti-angiogenesis effect” (Eur J Med Chem, 2020).
